Experimental data from PubChem BioAssay AID492968 (Southern Research Specialized Biocontainment Screening …, 2010).

Test system: HEp-2 viability, luminescence (CellTiter-Glo)
Assay: HEp-2 cell cytotoxicity, dose response, cytotoxicity control for RSV inhibitor project, CellTiter-Glo luminescence, synthesized compounds, set 3 (AID 492968)
Method in brief: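 Dosing: eight twofold dilutions, 50 to 0.39 µM final, 0.5% DMSO; assay system: HEp-2 cells; benchmarks: median of cell control wells as viability reference; evaluation: CC50 from 0–100-bounded four-parameter fit; repeats: triplicate wells per compound concentration; buffer or medium: complete DMEM/F12, pH 7.5; technique: CellTiter-Glo luminescence; incubation: 6 d compound exposure, 37 °C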

SMILES	CC50
Cc1cc(C)cc(NC(=O)[C@@H]2CCCN2S(=O)(=O)c2cccc3cccnc23)c1	31.6 µM
Cc1ccc(NC(=O)[C@@H]2CCCN2S(=O)(=O)c2cccc3cccnc23)cc1	27.1 µM
Cc1ccccc1NC(=O)[C@@H]1CCCN1S(=O)(=O)c1cccc2cccnc12	45 µM
